Results published in ChEMBL document CHEMBL1144911, “Synthesis and biological evaluation of 5-substituted derivatives of the potent antiherpes agent (north)-methanocarbathymine” (J Med Chem, 2003).

Legend:
HFF [1] = experiment: Concentration for HSV-1 plaque reduction (VPR) by 50% in HFF cells; format: functional, cell-based; settings: Homo sapiens
Homo sapiens [2] = species: Homo sapiens; experiment: Inhibitory concentration required to reduce HSV-2 induced cytopathogenic effect in human skin fibroblast; format: functional, organism-based
Human alphaherpesvirus 2 = experiment: Inhibitory concentration required to reduce HSV-2 induced cytopathogenic effect (CPE) by 50 % in HFF cells; format: functional, organism-based; settings: Human alphaherpesvirus 2, HFF
Homo sapiens [3] = species: Homo sapiens; experiment: Inhibitory concentration required to reduce HSV-1 induced virus plaque reduction (VPR) in human skin fibroblast; format: functional, organism-based
Human alphaherpesvirus 1 [4] = experiment: (§1) Inhibitory concentration required to reduce HSV-1 induced cytopathogenic effect (CPE) in human skin fibroblast; format: functional, organism-based, herpes simplex virus
HFF [5] = experiment: Concentration for HSV-2 plaque reduction (VPR) by 50% in HFF cells; format: functional, cell-based; settings: Homo sapiens
Human alphaherpesvirus 1 [6] = experiment: Inhibitory concentration required to reduce HSV-1 induced cytopathogenic effect (CPE) by 50 % in HFF cells; format: functional, organism-based, herpes simplex virus; settings: Human alphaherpesvirus 1, HFF
Homo sapiens [7] = species: Homo sapiens; experiment: Inhibitory concentration required to reduce HSV-2 induced virus plaque reduction (VPR) in human skin fibroblast; format: functional, organism-based
[8] = Inhibitory activity against HSV-1-TK transfected osteosarcoma cells; format: functional
How it was run: (§2)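 Osteosarcoma lines (143B-TK⁻ with 0.1 mg/mL 5-BrdU selection; MG-63-hTK1; 143B-TK⁺-HSV1-WT with HAT) grown in MEM/10% FCS. Seeded at 2 × 10³ (143B lines) or 1.5 × 10³ (MG-63) cells/well, exposed to five concentrations over 0.5–500 μM for 4.5 days at 37 °C/5% CO₂. XTT added for 9 h, A450 (ref 750 nm) read against untreated wells. Three independent series in triplicate.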

[9] = Cytotoxic concentration against non transfected osteosarcoma cells non transfected (MG-63-hTK1); format: functional; how it was run: as §2
[10] = target: T1, Thymidine kinase, cytosolic (Homo sapiens) (UniProt P04183); settings: herpes simplex virus
T1 sequence (whole entry): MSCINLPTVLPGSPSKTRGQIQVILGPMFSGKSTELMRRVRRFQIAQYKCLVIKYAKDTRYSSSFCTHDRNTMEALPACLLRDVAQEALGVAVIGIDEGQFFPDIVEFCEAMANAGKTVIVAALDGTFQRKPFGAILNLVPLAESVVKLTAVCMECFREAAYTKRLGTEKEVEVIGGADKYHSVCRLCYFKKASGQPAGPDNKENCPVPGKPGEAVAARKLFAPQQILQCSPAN

[11] = Cytotoxic concentration against HSV-1 TK- transfected osteosarcoma cells; format: functional; settings: Human alphaherpesvirus 1; how it was run: as §2
[12] = Cytotoxic concentration against HSV-1 TK-transfected osteosarcoma cells; format: functional; settings: Human alphaherpesvirus 1; how it was run: as §2
Human alphaherpesvirus 3 [13] = experiment: Effective concentration against TK- Varicella-Zoster Virus (VZV) YS/R strain; format: functional, organism-based
HFF [14] = experiment: Cytotoxic concentration for 50% inhibition of cell growth of HSV-2 infected HFF cells determined by CPE assay; format: functional; settings: Homo sapiens
Human alphaherpesvirus 3 [15] = experiment: Effective concentration against TK- Varicella-Zoster Virus (VZV) 07/1 strain; format: functional, organism-based
Human alphaherpesvirus 3 [16] = experiment: Antiviral activity against YS strain of thymidine kinase positive(TK+) Varicella-Zoster Virus (VZV); format: functional, organism-based
Homo sapiens [17] = species: Homo sapiens; experiment: Inhibitory concentration required to reduce cowpox virus induced virus plaque reduction (VPR) in human skin fibroblast; format: functional, organism-based
HFF [18] = experiment: Concentration to reduce Cowpox virus plaque reduction (VPR) by 50% in HFF cells; format: functional, cell-based; settings: Homo sapiens
Homo sapiens [19] = species: Homo sapiens; experiment: Inhibitory concentration required to reduce cowpox virus induced cytopathogenic effect (CPE) in human skin fibroblast; format: functional, organism-based
Human alphaherpesvirus 3 [20] = experiment: Cytotoxic concentration that causes growth inhibition of VZV infected Osteosarcoma cells; format: functional
[21] = Cytotoxic concentration that produces 50% inhibition of cell growth.; format: functional
HFF [22] = experiment: Inhibitory concentration to reduce Cowpox virus induced cytopathogenic effect by 50% in HFF cells; format: functional, cell-based; settings: Homo sapiens
[23] = Catalytic rate constant was determined; format: ADME
Human alphaherpesvirus 3 [24] = experiment: Antiviral activity against YS/R strain of thymidine kinase negative(TK-) Varicella-Zoster Virus (VZV); format: functional, organism-based
Human alphaherpesvirus 3 [25] = experiment: Effective concentration against TK+ Varicella-Zoster Virus (VZV)YS strain; format: functional, organism-based
[26] = Selectivity index calculated as CC50/EC50 in the study of VPR assay of vaccinia virus; format: functional
Homo sapiens [27] = species: Homo sapiens; experiment: Cytotoxic concentration that produces 50% growth inhibition of human skin fibroblast in VPR assay; format: functional
Human alphaherpesvirus 3 [28] = experiment: Effective concentration against TK+ Varicella-Zoster Virus (VZV) OKA strain; format: functional, organism-based
[29] = Selectivity index calculated as CC50/EC50 in the study of cytopathogenic effect by HSV-1; format: functional
HFF [30] = experiment: Cytotoxic concentration for 50% inhibition of cell growth of HSV-1 infected HFF cells determined by VPR assay; format: functional; settings: Homo sapiens
[31] = Selectivity index calculated as CC50/EC50 in the study of cytopathogenic effect by vaccinia virus; format: functional
Homo sapiens [32] = species: Homo sapiens; experiment: as §1; format: functional, organism-based
HFF [33] = experiment: Inhibitory concentration for HSV-1 plaque reduction (VPR) by 50% in HFF cells; format: functional, cell-based; settings: Homo sapiens
[34] = tested on: Thymidine kinase (Herpes simplex virus type 1); experiment: Catalytic turnover constant against HSV-1 thymidine kinase
HFF [35] = experiment: Inhibitory concentration to reduce vaccinia virus induced cytopathogenic effect by 50% in HFF cells; format: functional, cell-based; settings: Homo sapiens
[36] = Minimum cytotoxic concentration that causes microscopically detectable alterations of cell morphology; format: functional
Homo sapiens [37] = species: Homo sapiens; experiment: Inhibitory concentration required to reduce vaccinia virus induced virus plaque reduction (VPR) in human skin fibroblast; format: functional, organism-based
HFF [38] = experiment: Inhibitory concentration for HSV-2 plaque reduction (VPR) by 50% in HFF cells; format: functional, cell-based; settings: Homo sapiens
[39] = (§3) Inhibition constant against HSV-1 TK; format: functional, herpes simplex virus
[40] = Selectivity index calculated as CC50/EC50 in the VPR assay of HSV-1; format: functional
HFF [41] = experiment: Cytotoxic concentration for 50% inhibition of cell growth of HSV-2 infected HFF cells determined by VPR assay; format: functional; settings: Homo sapiens
How it was run: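 Run in virus-infected HFF cells within the plaque reduction assay set-up. […] The value was converted from μg/mL to μM.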

HFF [42] = experiment: Cytotoxic concentration for 50% inhibition of cell growth of HSV-1 infected HFF cells determined by CPE assay; format: functional; settings: Homo sapiens
Human alphaherpesvirus 3 [43] = experiment: Antiviral activity against OKA strain of thymidine kinase positive(TK+) Varicella-Zoster Virus (VZV); format: functional, organism-based
Human alphaherpesvirus 3 [44] = experiment: Antiviral activity against 07/1 strain of thymidine kinase negative (TK-) Varicella-Zoster Virus (VZV); format: functional, organism-based
HFF [45] = experiment: Concentration to reduce vaccinia virus plaque reduction (VPR) by 50% in HFF cells; format: functional, cell-based; settings: Homo sapiens
Human alphaherpesvirus 3 [46] = experiment: Minimum cytotoxic concentration that causes alterations of VZV infected Osteosarcoma cell morphology; format: functional
[47] = Cytotoxic concentration against osteosarcoma cells stably transfected with HSV-1 TK (143B-TK+-HSV-1-WT); format: functional; settings: Human alphaherpesvirus 1; how it was run: as §2
Homo sapiens [48] = species: Homo sapiens; experiment: Inhibitory concentration required to reduce vaccinia virus induced cytopathogenic effect (CPE) in human skin fibroblast; format: functional, organism-based
Homo sapiens [49] = species: Homo sapiens; experiment: Cytotoxic concentration that produces 50% growth inhibition of human skin fibroblast in CPE assay; format: functional
[50] = as §3; format: functional, herpes simplex virus; remark: listed apart in the source
How it was run: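 Purified HSV-1 TK converts [methyl-³H]thymidine to its monophosphate in 50 mM Tris pH 7.5, 5 mM MgCl₂, 5 mM ATP, 2.5 mg/mL BSA under initial-velocity conditions. Three inhibitor concentrations are used, and apparent Ki is taken from Lineweaver–Burk double-reciprocal plots. Six independent assays.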

For `Nc1nc2c(ncn2COCCO)c(=O)[nH]1` [ACYCLOVIR], the EC50 (HFF [1]) was 1.1 µM, the EC50 (Homo sapiens [2]) was 10.2 µM and the EC50 (Human alphaherpesvirus 2) was 10.2 µM. The EC50 (Homo sapiens [3]) was 1.1 µM, the EC50 (Human alphaherpesvirus 1 [4]) was 2.22 µM and the EC50 (HFF [5]) was 1.68 µM. For the same compound, the EC50 (Human alphaherpesvirus 1 [6]) was 2.22 µM and the EC50 (Homo sapiens [7]) was 1.68 µM.
In the case of `Nc1nc2c(ncn2COC(CO)CO)c(=O)[nH]1` [GANCICLOVIR], the CC50 [8] is reported as 75 µM, the CC50 [9] is reported as 300 µM and the k cat [10] is reported as 0.1 s⁻¹. It also gave a CC50 [11] of 200 µM and a CC50 [12] of 75 µM.
In the case of `O=c1[nH]c(=O)n([C@H]2C[C@H](O)[C@]3(CO)C[C@H]23)cc1Br`, the EC50 (Human alphaherpesvirus 3 [13]) is reported as 4 µM, the CC50 (HFF [14]) is reported as > 315 µM and the EC50 (Human alphaherpesvirus 3 [15]) is reported as > 20 µM. It also gave an EC50 (Homo sapiens [2]) of 2.2 µM, an EC50 (Human alphaherpesvirus 3 [16]) of 0.2 µM and an EC50 (Homo sapiens [17]) of 10.7 µM. The EC50 (HFF [18]) was 10.7 µM, the EC50 (Homo sapiens [19]) was 36.3 µM and the CC50 (Human alphaherpesvirus 3 [20]) was > 200 µM. The CC50 [21] was > 200 µM, the EC50 (HFF [22]) was 36.3 µM and the k cat [23] was 0.15 s⁻¹. The EC50 (Human alphaherpesvirus 3 [24]) was 4 µM, the EC50 (Human alphaherpesvirus 3 [25]) was 0.2 µM and the SI [26] was >38. The CC50 (Homo sapiens [27]) was > 315 µM, the CC50 [9] was 330 µM and the EC50 (Human alphaherpesvirus 3 [28]) was 0.2 µM. For the same compound, the SI [29] was > 256, the CC50 (HFF [30]) was > 315 µM and the SI [31] was >156. It also gave an EC50 (Human alphaherpesvirus 2) of 2.2 µM, an EC50 (Homo sapiens [32]) of 1.23 µM and an EC50 (HFF [33]) of 0.095 µM. For the same compound, the EC50 (Homo sapiens [3]) was 0.095 µM, the k cat [34] was 0.15 s⁻¹ and the EC50 (HFF [35]) was 2.01 µM. For the same compound, the MCC [36] was > 50 µM, the EC50 (Homo sapiens [37]) was 8.19 µM and the EC50 (HFF [38]) was 0.378 µM. For the same compound, the Ki [39] was 69.8 µM, the SI [40] was > 3320 and the CC50 (HFF [41]) was > 315 µM. For the same compound, the CC50 (HFF [42]) was > 315 µM, the EC50 (Human alphaherpesvirus 3 [43]) was 0.2 µM and the EC50 (Human alphaherpesvirus 1 [6]) was 1.23 µM. For the same compound, the EC50 (Human alphaherpesvirus 3 [44]) was > 20 µM, the EC50 (Homo sapiens [7]) was 0.378 µM and the EC50 (HFF [45]) was 8.19 µM. The MCC (Human alphaherpesvirus 3 [46]) was > 50 µM, the CC50 [47] was 150 µM and the EC50 (Homo sapiens [48]) was 2.01 µM. For the same compound, the CC50 (Homo sapiens [49]) was > 315 µM.
With `O=c1[nH]c(=O)n([C@H]2C[C@H](O)[C@]3(CO)C[C@H]23)cc1/C=C/Br` the EC50 (Human alphaherpesvirus 3 [13]) was > 5 µM, the CC50 (HFF [14]) was > 291 µM and the EC50 (Human alphaherpesvirus 3 [15]) was > 5 µM. For the same compound, the EC50 (Homo sapiens [2]) was > 291 µM, the EC50 (Human alphaherpesvirus 3 [16]) was 0.007 µM and the CC50 (Human alphaherpesvirus 3 [20]) was > 200 µM. The CC50 [21] was > 200 µM, the Ki [50] was 62.9 µM and the k cat [23] was 0.07 s⁻¹. For the same compound, the EC50 (Human alphaherpesvirus 3 [24]) was > 5 µM, the EC50 (Human alphaherpesvirus 3 [25]) was 0.007 µM and the EC50 (Human alphaherpesvirus 3 [28]) was 0.005 µM. The EC50 (Human alphaherpesvirus 2) was > 291 µM, the EC50 (Homo sapiens [32]) was 6.41 µM and the k cat [34] was 0.07 s⁻¹. For the same compound, the MCC [36] was > 5 µM, the CC50 (HFF [42]) was > 291 µM and the EC50 (Human alphaherpesvirus 3 [43]) was 0.005 µM. The EC50 (Human alphaherpesvirus 1 [6]) was 6.41 µM, the EC50 (Human alphaherpesvirus 3 [44]) was > 5 µM and the MCC (Human alphaherpesvirus 3 [46]) was > 5 µM. For the same compound, the CC50 (Homo sapiens [49]) was > 291 µM.
In the case of `Cc1cn([C@H]2C[C@H](O)[C@@H](CO)O2)c(=O)[nH]c1=O` [DOXRIBTIMINE], the k cat [23] is reported as 0.35 s⁻¹ and the k cat [10] is reported as 0.35 s⁻¹.
